1 compound from ChEMBL document CHEMBL2440039, “Synthesis and pharmacological evaluation of novel N-aryl-3,4-dihydro-1'H-spiro[chromene-2,4'-piperidine]-1'-carboxamides as TRPM8 antagonists” (Bioorg Med Chem, 2013) can be followed below.

The test system of data set [1] is Rattus norvegicus. Description: Drug uptake in Sprague-Dawley rat at 10 mg/kg, po up to 8 hrs. The format is ADME, organism-based. The arrangement: dose 10 mg/kg, route oral. The note with it: in vivo. The procedure, abridged: (§1)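 Male SD rats (180–220 g, n=3), fasted overnight, single oral gavage dose as suspension in 1% Tween 80 / 0.5% w/v methyl cellulose in water. Blood (K2EDTA) drawn 0.5–24 h post dose. Plasma taken by liquid–liquid extraction with internal standard and measured by achiral LC/MS/MS. Values given as mean ± SD.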

Data set [2] can be described thus: Tmax in Sprague-Dawley rat at 10 mg/kg, po. Format: ADME, organism-based. The arrangement: dose 10 mg/kg, route oral. The note with it: in vivo. A digest of the protocol: as §1
Data set [3] concerns Mus musculus. Description: Inhibition of oxaliplatin-induced peripheral neuropathic pain in acetone spray-induced cold allodynia C57/BL6 mouse model assessed as inhibition of nocifensive paw licking behavior at 30 mg/kg, po. Format: functional. The procedure, abridged:
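Male C57/BL6 mice (20–30 g) received oxaliplatin (3 mg/kg ip, in 5% glucose, 10 ml/kg) and were tested for cold allodynia 3 days later. Compound was dosed po 30 min before acetone spray, with 0.5% MC as vehicle. Nocifensive paw licking/flicking was scored. Analysis was one-way ANOVA with Bonferroni versus vehicle.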

The test system of data set [4] is Mus musculus. Description: Inhibition of oxaliplatin-induced peripheral neuropathic pain in po dosed acetone spray-induced cold allodynia C57/BL6 mouse model assessed as inhibition of nocifensive paw licking behavior. The format is functional, organism-based. A digest of the protocol:
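Male C57/BL6 mice (20–30 g) given oxaliplatin 3 mg/kg ip in 5% glucose and tested for cold allodynia 3 days later. Compound given po (3, 10, 30 mg/kg) 30 min before acetone spray, vehicle 0.5% MC. Nocifensive paw licking recorded. One-way ANOVA with Bonferroni test.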

For data set [5], the system named is Rattus norvegicus. Description: Inhibition of acetone spray-induced cold allodynia in Sprague-Dawley rat chronic constriction injury model at 10 mg/kg, po after 3 hrs. Format: functional. The procedure, abridged: (§2)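 Male SD rats (160–200 g) with sciatic nerve chronic constriction injury under ketamine/xylazine, tested 7 days later at 21 ± 0.5 °C. Oral dose, vehicle 0.5% MC. Acetone 100 µl sprayed on ipsilateral paw, repeated 3–5 times at 5 min intervals. Flinches and licking counted over 2 min at 0, 0.5, 1, 2 and 3 h, scored clinically.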

The subject of data set [6] is Rattus norvegicus. The data set can be described thus: Inhibition of acetone spray-induced cold allodynia in Sprague-Dawley rat chronic constriction injury model at 10 mg/kg, po after 2 hrs. Format: functional. The procedure, abridged:
as §2

Data set [7] deals with Rattus norvegicus. Description: Inhibition of acetone spray-induced cold allodynia in Sprague-Dawley rat chronic constriction injury model at 10 mg/kg, po after 1 hr. The format is functional. A digest of the protocol:
as §2

The subject of data set [8] is Rattus norvegicus. The data set can be described thus: Inhibition of acetone spray-induced cold allodynia in Sprague-Dawley rat chronic constriction injury model at 10 mg/kg, po after 0.5 hrs. Format: functional. The procedure, abridged:
as §2

The target of data set [9] is Transient receptor potential cation channel subfamily M member 8 (Rattus norvegicus, UniProt Q8R455). Description: Antagonist activity at rat TRPM8 by 45Ca2+ uptake assay.
Data set [10] relates to Rattus norvegicus. Description: AUC (0 to t) in Sprague-Dawley rat at 10 mg/kg, po. The format is ADME, organism-based, Plasma. Also on record: dose 10 mg/kg, route oral. Conditions: in vivo; call rule not given here. The procedure, abridged: as §1
Data set [11] is described as follows: Cmax in Sprague-Dawley rat at 10 mg/kg, po. The arrangement: dose 10 mg/kg, route oral. Format: ADME, organism-based. Conditions: in vivo. A digest of the protocol:
as §1

Data set [12] is described as follows: Metabolic stability in human liver microsomes assessed as compound remaining at 1 uM after 60 mins by LC/MS/MS analysis. The note with it: read-out: Stability. Format: ADME, Microsome. The procedure, abridged: (§3)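 Liver microsomes (1.0 mg/mL protein) from male CD1 mouse, Wistar rat, Beagle dog, Cynomolgus monkey, or pooled human. Test item 1.0 µM in KH2PO4 buffer pH 7.4 with 2.0 mM NADPH (final) at 37 °C for 60 min, stopped with TBME. Extract read by LC/MS/MS as area ratio to internal standard. Percent remaining is 60 min relative to 0 min.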
(Liver microsomes are a subcellular fraction often used to study metabolism.)

A short description of data set [13]: Metabolic stability in cynomolgus monkey liver microsomes assessed as compound remaining at 1 uM after 60 mins by LC/MS/MS analysis. Format: ADME, Macaca fascicularis, Microsome. The note with it: read-out: Stability. A digest of the protocol: as §3
The nature of data set [14]: Metabolic stability in Beagle dog liver microsomes assessed as compound remaining at 1 uM after 60 mins by LC/MS/MS analysis. The note with it: read-out: Stability. Format: ADME, Canis lupus familiaris, Microsome. The procedure, abridged: as §3
The nature of data set [15]: Metabolic stability in Wistar rat liver microsomes assessed as compound remaining at 1 uM after 60 mins by LC/MS/MS analysis. Format: ADME, Microsome. The note with it: read-out: Stability. A digest of the protocol:
as §3

A short description of data set [16]: Metabolic stability in CD-1 mouse liver microsomes assessed as compound remaining at 1 uM after 60 mins by LC/MS/MS analysis. Format: ADME, Microsome. Conditions: read-out: Stability. The procedure, abridged:
as §3

Data set [17] addresses Transient receptor potential cation channel subfamily A member 1 (Homo sapiens) (UniProt O75762). Description: Antagonist activity at human TRPA1 expressed in CHO cells assessed as inhibition of allyl isothiocyanate-induced 45Ca2+ uptake at 1 uM incubated for 10 mins prior to allyl isothiocyanate-challenge measured after 2 to 5 mins by liquid scintillation counting analysis. The format is cell-based. A digest of the protocol: (§4)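 CHO cells stably expressing human TRPA1, TRPV1, TRPV3 or TRPV4. Temperature 30 °C for TRPV1, 32 °C for TRPV3, 25 °C for TRPV4 and TRPA1. Compound preincubated 10 min, then 45Ca2+ (5 µCi/mL final) and agonist added. Wash after 2–5 min, lyse, scintillation count. TRPV1 IC50 from six-point curves in at least two experiments. TRPA1, TRPV3 and TRPV4 run in duplicate as % inhibition at 1.0 µM.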

Data set [18] addresses Transient receptor potential cation channel subfamily V member 4 (Homo sapiens) (UniProt Q9HBA0). Description: Antagonist activity at human TRPV4 expressed in CHO cells assessed as inhibition of 4alphaPDD-induced 45Ca2+ uptake at 1 uM incubated for 10 mins prior to 4alphaPDD-challenge measured after 2 to 5 mins by liquid scintillation counting analysis. Format: cell-based. A digest of the protocol:
as §4

Data set [19] has as its target T1, Transient receptor potential cation channel subfamily V member 3 (Homo sapiens) (UniProt Q8NET8).
T1 sequence (whole entry): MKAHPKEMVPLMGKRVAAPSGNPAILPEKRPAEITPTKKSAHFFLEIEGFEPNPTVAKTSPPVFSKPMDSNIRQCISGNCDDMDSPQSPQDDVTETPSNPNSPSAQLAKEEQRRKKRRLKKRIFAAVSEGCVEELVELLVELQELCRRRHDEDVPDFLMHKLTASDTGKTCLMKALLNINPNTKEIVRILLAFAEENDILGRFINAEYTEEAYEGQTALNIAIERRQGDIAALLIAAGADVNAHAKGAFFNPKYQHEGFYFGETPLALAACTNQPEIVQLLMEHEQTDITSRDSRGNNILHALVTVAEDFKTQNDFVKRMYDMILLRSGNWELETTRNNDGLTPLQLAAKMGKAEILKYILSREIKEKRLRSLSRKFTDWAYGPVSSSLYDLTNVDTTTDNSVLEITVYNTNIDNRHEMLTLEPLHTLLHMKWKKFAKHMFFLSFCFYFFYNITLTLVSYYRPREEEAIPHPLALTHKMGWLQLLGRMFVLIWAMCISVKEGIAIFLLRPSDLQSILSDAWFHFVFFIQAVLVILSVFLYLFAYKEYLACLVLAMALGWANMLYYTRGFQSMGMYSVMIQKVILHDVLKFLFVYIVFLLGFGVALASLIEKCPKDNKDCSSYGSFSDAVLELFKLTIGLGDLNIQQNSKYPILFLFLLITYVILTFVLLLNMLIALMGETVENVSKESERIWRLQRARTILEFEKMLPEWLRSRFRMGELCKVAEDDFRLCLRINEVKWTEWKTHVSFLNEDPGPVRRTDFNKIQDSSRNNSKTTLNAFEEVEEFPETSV
Description: Antagonist activity at human TRPV3 expressed in CHO cells assessed as inhibition of 2APB-induced 45Ca2+ uptake at 1 uM incubated for 10 mins prior to 2APB-challenge measured after 2 to 5 mins by liquid scintillation counting analysis. Format: cell-based. A digest of the protocol:
as §4

The target of data set [20] is Transient receptor potential cation channel subfamily V member 1 (Homo sapiens, UniProt Q8NER1). The data set can be described thus: Antagonist activity at human TRPV1 expressed in CHO cells assessed as inhibition of capsaicin-induced 45Ca2+ uptake incubated for 10 mins prior to capsaicin-challenge measured after 2 to 5 mins by liquid scintillation counting analysis. The format is cell-based. The procedure, abridged:
as §4

The target of data set [21] is Transient receptor potential cation channel subfamily M member 8 (Homo sapiens, UniProt Q7Z2W7). The data set can be described thus: Antagonist activity at human TRPM8 expressed in CHO cells assessed as inhibition of icilin-induced 45Ca2+ uptake incubated for 10 mins prior to icilin-challenge measured after 4 mins by liquid scintillation counting analysis. Format: cell-based. A digest of the protocol:
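CHO cells stably expressing human TRPM8 in DMEM F-12 with 10% FBS and G418, seeded overnight. Assay buffer is DMEM F12 with 0.1% BSA and 1.8 mM CaCl2, run at 25 °C. Compound added 10 min before 45Ca2+ (5 µCi/mL final) and icilin. Wash after 4 min, lyse, count cpm. IC50 from six-point curves by nonlinear regression, at least two independent experiments.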

Data set [22] relates to Mus musculus. Description: Inhibition of icilin-induced wet dog shakes in C57/BL6 mouse at 30 mg/kg, po administered 30 mins prior to icilin-challenge measured for 30 mins. The format is functional. The procedure, abridged:
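Male C57/BL6 mice (20–30 g) acclimatized in a bell jar 10 min daily for 3 days. Icilin 30 mg/kg ip in 20% DMSO / 1% Tween 80. Compound given po 30 min before icilin, vehicle 0.5% MC. Wet dog shakes counted for 30 min after icilin. One-way ANOVA with Bonferroni test.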

Structures are written as SMILES.

What is called Tmax is the time from dosing to the highest level. A word on the inhibition: it is the drop in the measured response relative to a control, in per cent. What is called IC50 is the concentration that inhibits the measured activity by half. By Cmax is commonly meant the maximum level reached in the sampled fluid or tissue.

Chain of Transient receptor potential cation channel subfamily A member 1 (Homo sapiens) (O75762 whole entry): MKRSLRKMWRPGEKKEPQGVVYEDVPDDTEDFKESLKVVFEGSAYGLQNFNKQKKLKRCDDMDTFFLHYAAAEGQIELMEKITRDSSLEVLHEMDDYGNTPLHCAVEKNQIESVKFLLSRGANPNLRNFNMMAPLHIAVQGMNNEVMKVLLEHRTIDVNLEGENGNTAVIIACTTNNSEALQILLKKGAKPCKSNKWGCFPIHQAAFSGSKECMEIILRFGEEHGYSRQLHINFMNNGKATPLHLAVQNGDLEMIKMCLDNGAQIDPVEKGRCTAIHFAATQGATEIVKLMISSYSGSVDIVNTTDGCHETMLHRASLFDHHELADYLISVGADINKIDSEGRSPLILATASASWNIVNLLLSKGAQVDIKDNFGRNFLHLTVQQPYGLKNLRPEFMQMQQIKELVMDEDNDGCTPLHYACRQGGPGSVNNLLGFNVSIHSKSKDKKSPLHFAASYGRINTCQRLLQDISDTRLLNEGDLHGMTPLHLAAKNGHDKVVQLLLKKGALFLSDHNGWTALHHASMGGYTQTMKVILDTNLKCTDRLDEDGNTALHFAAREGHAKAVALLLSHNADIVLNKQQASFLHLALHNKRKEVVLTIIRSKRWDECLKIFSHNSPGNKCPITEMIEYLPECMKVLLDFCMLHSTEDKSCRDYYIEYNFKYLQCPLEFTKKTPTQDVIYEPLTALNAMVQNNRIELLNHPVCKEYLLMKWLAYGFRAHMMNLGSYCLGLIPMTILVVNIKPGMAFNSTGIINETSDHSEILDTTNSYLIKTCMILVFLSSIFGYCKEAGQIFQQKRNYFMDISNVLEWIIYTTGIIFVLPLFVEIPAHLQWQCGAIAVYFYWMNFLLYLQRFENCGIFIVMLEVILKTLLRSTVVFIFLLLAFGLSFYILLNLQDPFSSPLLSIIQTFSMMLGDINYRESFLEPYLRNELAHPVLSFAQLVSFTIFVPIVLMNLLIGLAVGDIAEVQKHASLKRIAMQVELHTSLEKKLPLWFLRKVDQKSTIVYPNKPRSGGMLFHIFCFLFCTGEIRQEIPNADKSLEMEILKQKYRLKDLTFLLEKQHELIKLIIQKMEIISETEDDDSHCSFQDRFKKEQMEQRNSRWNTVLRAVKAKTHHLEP
Chain of Transient receptor potential cation channel subfamily M member 8 (Rattus norvegicus, UniProt Q8R455) (Q8R455 whole entry): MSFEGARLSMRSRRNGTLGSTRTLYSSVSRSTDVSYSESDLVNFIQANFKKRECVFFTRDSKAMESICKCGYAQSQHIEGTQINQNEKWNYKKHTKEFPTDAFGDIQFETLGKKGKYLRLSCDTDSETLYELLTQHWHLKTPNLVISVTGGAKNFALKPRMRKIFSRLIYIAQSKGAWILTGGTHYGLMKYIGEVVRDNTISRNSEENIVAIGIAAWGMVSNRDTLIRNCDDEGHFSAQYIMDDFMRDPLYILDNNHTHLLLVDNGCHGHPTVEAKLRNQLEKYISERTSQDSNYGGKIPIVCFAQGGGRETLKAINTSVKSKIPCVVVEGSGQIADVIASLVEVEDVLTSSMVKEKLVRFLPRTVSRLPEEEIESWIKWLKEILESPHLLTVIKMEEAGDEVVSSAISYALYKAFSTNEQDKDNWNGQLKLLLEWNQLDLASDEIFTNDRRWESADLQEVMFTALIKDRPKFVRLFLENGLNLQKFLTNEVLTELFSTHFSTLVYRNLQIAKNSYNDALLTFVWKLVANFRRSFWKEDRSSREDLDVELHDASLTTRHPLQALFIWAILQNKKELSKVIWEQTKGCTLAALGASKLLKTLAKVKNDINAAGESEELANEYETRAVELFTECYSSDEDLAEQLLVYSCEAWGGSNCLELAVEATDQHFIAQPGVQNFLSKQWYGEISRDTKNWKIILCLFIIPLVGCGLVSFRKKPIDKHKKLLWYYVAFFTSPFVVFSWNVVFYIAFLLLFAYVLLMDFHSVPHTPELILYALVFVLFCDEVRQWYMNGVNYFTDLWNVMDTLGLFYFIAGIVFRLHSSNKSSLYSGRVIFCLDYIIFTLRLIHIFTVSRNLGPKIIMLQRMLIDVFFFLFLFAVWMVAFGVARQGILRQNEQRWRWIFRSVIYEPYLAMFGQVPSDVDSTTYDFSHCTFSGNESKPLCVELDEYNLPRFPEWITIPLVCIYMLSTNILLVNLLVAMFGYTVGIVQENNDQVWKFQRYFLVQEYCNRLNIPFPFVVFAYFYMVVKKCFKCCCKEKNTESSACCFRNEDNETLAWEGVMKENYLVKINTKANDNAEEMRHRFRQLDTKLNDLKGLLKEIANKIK
Chain of Transient receptor potential cation channel subfamily V member 1 (Q8NER1 whole entry): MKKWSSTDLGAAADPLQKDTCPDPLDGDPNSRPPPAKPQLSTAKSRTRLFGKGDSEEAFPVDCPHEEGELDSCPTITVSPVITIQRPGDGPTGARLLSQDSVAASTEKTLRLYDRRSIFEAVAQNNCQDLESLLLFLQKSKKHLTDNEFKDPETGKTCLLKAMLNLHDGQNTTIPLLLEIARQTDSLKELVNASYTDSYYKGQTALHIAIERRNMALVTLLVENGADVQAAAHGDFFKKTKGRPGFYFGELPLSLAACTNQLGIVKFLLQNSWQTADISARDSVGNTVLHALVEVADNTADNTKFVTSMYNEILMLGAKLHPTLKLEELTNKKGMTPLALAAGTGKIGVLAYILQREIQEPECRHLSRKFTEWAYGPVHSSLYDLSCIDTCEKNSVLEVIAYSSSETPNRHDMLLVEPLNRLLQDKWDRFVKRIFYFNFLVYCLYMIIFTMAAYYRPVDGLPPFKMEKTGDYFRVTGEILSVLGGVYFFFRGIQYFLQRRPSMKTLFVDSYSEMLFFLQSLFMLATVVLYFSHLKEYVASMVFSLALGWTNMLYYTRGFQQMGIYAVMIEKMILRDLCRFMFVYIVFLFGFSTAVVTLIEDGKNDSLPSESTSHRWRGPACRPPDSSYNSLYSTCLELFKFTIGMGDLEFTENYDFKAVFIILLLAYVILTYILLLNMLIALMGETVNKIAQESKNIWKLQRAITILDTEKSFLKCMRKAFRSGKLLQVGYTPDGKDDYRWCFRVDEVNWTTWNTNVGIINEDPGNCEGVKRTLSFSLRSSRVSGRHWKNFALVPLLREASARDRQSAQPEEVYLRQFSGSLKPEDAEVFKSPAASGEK
Chain of Transient receptor potential cation channel subfamily M member 8 (Homo sapiens, UniProt Q7Z2W7) (Q7Z2W7 whole entry): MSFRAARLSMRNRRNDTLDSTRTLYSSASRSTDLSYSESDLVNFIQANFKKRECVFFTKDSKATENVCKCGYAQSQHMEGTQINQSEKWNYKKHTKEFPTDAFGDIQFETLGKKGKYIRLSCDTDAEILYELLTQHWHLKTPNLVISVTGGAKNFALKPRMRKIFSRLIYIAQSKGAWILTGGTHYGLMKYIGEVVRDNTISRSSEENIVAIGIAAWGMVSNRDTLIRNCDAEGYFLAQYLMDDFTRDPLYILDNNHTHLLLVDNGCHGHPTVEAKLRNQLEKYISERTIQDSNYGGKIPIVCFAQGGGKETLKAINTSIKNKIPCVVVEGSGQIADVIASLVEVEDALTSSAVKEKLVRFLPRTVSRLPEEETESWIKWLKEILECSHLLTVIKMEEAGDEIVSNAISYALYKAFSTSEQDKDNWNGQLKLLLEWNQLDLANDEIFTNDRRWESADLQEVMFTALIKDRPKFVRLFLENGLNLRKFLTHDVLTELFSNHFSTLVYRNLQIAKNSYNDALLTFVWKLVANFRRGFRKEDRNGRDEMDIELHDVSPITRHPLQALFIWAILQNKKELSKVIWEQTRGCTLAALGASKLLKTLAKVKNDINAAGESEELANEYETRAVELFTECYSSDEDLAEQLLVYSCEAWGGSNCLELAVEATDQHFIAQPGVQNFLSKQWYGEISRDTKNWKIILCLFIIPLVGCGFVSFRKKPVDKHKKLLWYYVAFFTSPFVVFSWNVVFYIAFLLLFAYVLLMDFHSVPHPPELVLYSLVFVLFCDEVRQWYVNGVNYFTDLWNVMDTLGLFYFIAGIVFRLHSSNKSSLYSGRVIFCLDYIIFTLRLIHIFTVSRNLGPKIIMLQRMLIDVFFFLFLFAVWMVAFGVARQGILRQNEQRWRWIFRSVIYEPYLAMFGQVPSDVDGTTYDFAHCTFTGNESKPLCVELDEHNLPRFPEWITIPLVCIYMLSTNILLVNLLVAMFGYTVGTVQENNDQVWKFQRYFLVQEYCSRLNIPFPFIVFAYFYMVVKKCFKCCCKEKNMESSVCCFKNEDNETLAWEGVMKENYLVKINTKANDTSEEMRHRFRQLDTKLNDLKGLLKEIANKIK
Chain of Transient receptor potential cation channel subfamily V member 4 (Homo sapiens) (Q9HBA0 whole entry): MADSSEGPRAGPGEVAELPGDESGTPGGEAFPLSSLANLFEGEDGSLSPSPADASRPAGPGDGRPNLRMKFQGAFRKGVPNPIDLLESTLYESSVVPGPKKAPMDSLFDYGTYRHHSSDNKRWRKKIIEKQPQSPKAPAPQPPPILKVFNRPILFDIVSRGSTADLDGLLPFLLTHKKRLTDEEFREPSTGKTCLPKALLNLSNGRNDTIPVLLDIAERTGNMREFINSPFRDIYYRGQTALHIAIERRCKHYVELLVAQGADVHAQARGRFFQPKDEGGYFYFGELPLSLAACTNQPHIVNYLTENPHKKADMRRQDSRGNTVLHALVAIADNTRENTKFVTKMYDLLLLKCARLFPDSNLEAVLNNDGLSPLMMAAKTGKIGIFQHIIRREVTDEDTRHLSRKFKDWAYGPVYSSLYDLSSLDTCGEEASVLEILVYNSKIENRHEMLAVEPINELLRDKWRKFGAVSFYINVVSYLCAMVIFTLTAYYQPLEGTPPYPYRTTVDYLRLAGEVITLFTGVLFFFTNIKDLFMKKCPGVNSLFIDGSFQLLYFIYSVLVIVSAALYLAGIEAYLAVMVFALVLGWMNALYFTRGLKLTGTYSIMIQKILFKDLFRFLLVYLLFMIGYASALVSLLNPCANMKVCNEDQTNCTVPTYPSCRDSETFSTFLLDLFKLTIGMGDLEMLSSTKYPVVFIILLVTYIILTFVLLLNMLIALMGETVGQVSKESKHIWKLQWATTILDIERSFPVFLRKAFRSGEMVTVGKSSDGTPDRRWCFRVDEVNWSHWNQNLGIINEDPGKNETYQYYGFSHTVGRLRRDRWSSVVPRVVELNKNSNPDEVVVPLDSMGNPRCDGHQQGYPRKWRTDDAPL

In the case of `O=C(Nc1ccc(OC(F)(F)F)cc1)N1CCC2(CC1)C[C@@H](O)c1cccc(Cl)c1O2`, the Drug uptake result in [1] is “Active”. Besides, in data set [2], the Tmax turned out to be 1 h. Besides, the Efficacy was found to be 100% in data set [3]; 65% in data set [5]; 74% in data set [6]; 66% in data set [7]; 39% in data set [8]; 72% in data set [22]. The inhibition entry is “Dose-dependent effect” in data set [4], 23.5% in [17], 38.8% in data set [18] and 27.7% in [19]. Besides, the IC50 in data set [9] was 16.5 nM; in data set [20] it was greater than 1000 nM; in data set [21], 8.9 nM. This compound also registered an AUCt in [10] of 4980 ng·h/mL. This compound displayed a Cmax in [11] of 1090 ng/mL. The remaining at 1 h, 1 µM was 67% in data set [12]; 72% in data set [13]; 42% in data set [14]; 79% in data set [15]; 81% in [16].
